A selection: hits, their analogues and other compounds. The true share with any hit is near 2.3%.
DNMT1 inh – inhibitors of human DNMT1 | P26358 | DNMT1 molecular beacon, Hinp1I cleavage, fluorescence | inhibition (reported as % activation of signal), % at 10 µM | hit rate 0.83% among 360,000; in the data active = inhibition above about 50%
SUMO1 PPI mod – modulators of human SUMO1-mediated protein-protein interactions; P63165; SUMO1 binding to a labelled peptide, TR-FRET, 1 h; inhibition, % at 20 µM; hit rate 0.33% among 360,000; AID 602429; in the data active = inhibition above about 37%
Target sequence (P63165 whole entry, looked up): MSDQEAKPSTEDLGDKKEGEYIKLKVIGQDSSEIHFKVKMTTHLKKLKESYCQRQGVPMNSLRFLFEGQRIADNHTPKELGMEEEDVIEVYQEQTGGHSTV
Rpn11 inh – Rpn11 (human) deubiquitinase inhibition | human 26S proteasome, Ub4-pepOG fluorescence polarization; 20S core pre-blocked with epoxomicin | inhibition, % at 20 µM | hit rate 0.59% among 360,000;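 active = inhibition at 20 µM, scaled to each plate's controls, above about 33%, limit read from the data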
Target sequence (O00487 whole entry, looked up): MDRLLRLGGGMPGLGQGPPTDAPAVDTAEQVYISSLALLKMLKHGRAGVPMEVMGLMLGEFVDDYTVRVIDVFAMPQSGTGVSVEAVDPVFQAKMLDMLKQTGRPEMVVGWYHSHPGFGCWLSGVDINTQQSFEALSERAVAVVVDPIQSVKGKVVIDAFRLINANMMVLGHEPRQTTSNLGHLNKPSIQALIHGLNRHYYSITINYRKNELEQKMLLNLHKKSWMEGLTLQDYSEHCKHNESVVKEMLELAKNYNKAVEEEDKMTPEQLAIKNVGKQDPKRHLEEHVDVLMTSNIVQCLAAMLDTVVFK
CSN deneddyl inh – blocks human CSN-mediated cullin deneddylation; Q92905; inhibition, % at 12.5 µM; Purified CSN, SCF-Nedd8-OG deneddylation, fluorescence polarization; hit rate 0.38% among 360,000;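 active = pattern-corrected inhibition above about 35%, with an unprinted fluorescence ratio check between 0.5 and 1.5, limit read from the data, passing the limit was not always enough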;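 note: 0% = enzyme with substrate and 100% = substrate without enzyme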
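Assay system: Purified human Csn5 enzyme expressed in HEK293T cells | Amount: Enzyme 0.24 nM | Measured by: Fluorescence polarization readout | Medium: Tris/NaCl/DTT buffer, pH 7.5 | Compound dosing: One concentration, 12.5 µM, 0.25% DMSO | Times: 90 min incubation of compound, enzyme and substrate at room temperature | Control set: no-enzyme wells high, enzyme-with-substrate wells low | Read-out: % inhibition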
SKN-1 inh – C. elegans SKN-1 inhibition | C. elegans VP596 Pgst-4::GFP/RFP ratio, acrylamide-induced, 24 h | inhibition, % at 21.8 µM | hit rate 0.49% among 360,000 | AID 624304;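 active = interference check ratio from 0.5 to 1.5 plus GFP to RFP signal ratio inhibition reaching or exceeding a fixed threshold, cut at about 30% in these data, passing the limit was not always enough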
MT1-MMP act inh – MT1-MMP (human) activation inhibition. hit rate 0.061% among 360,000. GFP/RFP ratio change, % at 20 µM. P50281. HT1080 RFP-PRO-GFP cells, GFP/RFP ratio fluorescence, overnight; percent of plate control window, DMSO zero;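 active = GFP/RFP ratio change of at least 30% with cell ATP level not reduced by more than half and red fluorescence within 50% of control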
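Material: RFP-PRO-GFP reporter HT1080 cells. Dosing: single-point 20 µM compound, 1% DMSO. Controls: DMSO and RFP-L50D-GFP cell wells. Timing: cells overnight before dosing, compound overnight, 37 °C, 5% CO2. Measure: GFP/RFP fluorescence ratio.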
An asterisk follows results filed as active; . = not tested or not shown.

SMILES	DNMT1 inh	SUMO1 PPI mod	Rpn11 inh	CSN deneddyl inh	SKN-1 inh	MT1-MMP act inh
O=C(NCC1CC1(Cl)Cl)Nc1ccc(Cl)c(Cl)c1 (stereo unspecified)	1.5	4.5	1.7	5.0	56.2*	-2.4
CCOC(=O)Cn1cc(Cn2c3ccccc3c(=O)n2C(C)C)nn1	7.3	2.1	-1.4	3.9	-7.0	1.6
COc1ccc(C(=O)Nc2nc3cc4c(cc3s2)OCCO4)c(OC)c1	-11.6	47.3*	-10.7	5.6	-14.5	.
COc1ccc(N(CC(=O)NCc2ccco2)S(=O)(=O)c2ccc(C)cc2)cc1OC	1.9	4.6	-1.4	3.7	10.5	-0.6
COC(=O)C1=C(COc2ccccc2)NC(=O)NC1c1ccc(Br)cc1 (stereo unspecified)	-0.5	75.5*	-5.2	15.6	3.3	6.7
C1C2CC3C1C3C2=NN=C1C2CC3C(C2)C13	1.0	-1.1	6.8	0.5	-7.7	1.0
S=C(c1ccccc1)N1CCN(c2ccccc2)CC1	2.0	0.2	-11.5	-7.3	-4.9	4.4
CN(C)CCCN1C(=O)c2cccc3cccc(c23)C1=O	28.6	-35.2	3.5	4.0	14.3	-1.4
CCC(CO)Oc1cc(NC(=O)c2ccccc2F)c2ncn(C(C)C)c2c1 (stereo unspecified)	-30.1	92.0*	36.9	4.5	5.6	3.6
C(=Nc1cccc2c(N=Cc3ccco3)cccc12)c1ccco1	-17.0	1.2	-33.3	-49.8	23.7	-4.1
CCOc1ccc(NC(=O)c2ccc(CNc3c(N4CCCC4)c(=O)c3=O)cc2)cc1	4.2	44.7*	0.2	-1.0	-4.3	1.7
CCC1(C)Cc2ccccc2-c2nc(NCCO)n(-c3ccc(C)cc3)c(=O)c21 (stereo unspecified)	-1.4	0.3	-6.1	1.4	37.9*	-8.8
CCc1cccc(NC(=O)c2ccc(CNc3c(N4CCCC4)c(=O)c3=O)cc2)c1	-3.4	48.8*	7.7	-3.8	5.5	-1.4
COc1cccc(-c2nn(-c3ccccc3)cc2CNC(C)Cn2cncn2)c1 (stereo unspecified)	-2.0	0.1	-4.0	37.5*	2.2	7.7
CC1(C(=O)Nc2cnc3ccccc3c2)CCN1C(=O)c1ccccc1CCc1ccccc1 (stereo unspecified)	-8.1	8.1	7.6	-1.7	39.1*	-3.3
Cn1cc(C(=O)c2ccccc2C(=O)O)cc1C(=O)C(Cl)(Cl)Cl	-3.1	-1.5	0.2	43.5*	-8.5	-8.5
Brc1ccc(-c2nnc(-c3ccccc3Br)o2)cc1	-1.8	-3.6	-3.1	6.0	65.4*	0.5
CC(=O)NC(c1ccc(F)c(F)c1)c1nc(-c2cccc(C(C)C)c2)cs1 (stereo unspecified)	10.8	1.2	-18.2	-0.9	-1.8	-4.6
COc1ccc2c(COC(=O)CC3Sc4ccccc4NC3=O)cc(=O)oc2c1 (stereo unspecified)	-1.3	-1.1	9.2	6.8	7.4	-2.4
CCCOc1cc(N(CC)CC)ccc1/C=C(/C#N)c1nc2ccc(C)cc2[nH]1	-1.4	-59.3	.	8.3	29.3	-338.7
Cc1ccc(NC(=O)C2(C)CCN2C(=O)c2ccccc2CCc2ccccc2)cc1C (stereo unspecified)	-8.3	-1.9	0.0	-5.5	5.1	-3.2
CN(CCCN1CCOCC1)C(=O)c1cc(COc2cccc(C(F)(F)F)c2)on1	-1.5	1.8	-2.1	-1.2	44.8*	1.6
CC(=O)c1cc(NC(=O)c2ccc(C)cc2)c(=O)oc1/C=C/N(C)C	2.2	-29.0	.	60.5*	22.8	-24.5
COc1ccc(Nc2nc(N)nc(CSC(=S)N3CCN(C)CC3)n2)cc1	1.1	50.3*	2.7	-0.1	2.6	4.7
COc1ccc(NC(=O)CSc2nnc3n2CCCCC3)cc1OC	-3.3	-3.1	0.3	2.9	16.3	-1.2
NC(=O)N/N=C/c1coc2ccc(O)cc2c1=O	-2.6	-5.2	-0.7	3.6	-10.1	1.8
Nc1ccc2c(c1)C/C(=C/c1ccco1)C2=O	88.4*	39.9*	-20.3	55.7	3.5	-9.7
CCN(C(=O)c1ccco1)c1nc(-c2ccc(OC)cc2)cs1	-3.0	12.3	-6.6	7.7	45.6*	2.8
COc1ccccc1C(=O)Nc1ccc2c(c1)nc(CCNC(C)=O)n2C	1.4	0.0	5.2	-1.1	-1.5	8.8
C[C@H](NC(=O)c1ccco1)C(=O)NC1CCCCCC1	1.8	5.6	-3.3	-2.3	-0.5	-3.2
